Source: ChEMBL document CHEMBL4359867, “Design, synthesis and biological evaluation of novel 4-anilinoquinazoline derivatives as hypoxia-selective EGFR and VEGFR-2 dual inhibitors” (Eur J Med Chem, 2019)
Activity calls are given as the source filed them. The calls are words filed in the database; no cut-off is given here.

Experiments:
[1] = Toxicity in Balb/c mouse xenografted with human A549 cells assessed as reduction in body weight at 10 mg/kg, po measured up to 8 days; format: organism-based; settings: in vivo, 192 h
Procedure, shortened: (§1)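 Male BALB/c-nu mice, 1 × 10^7 A549 cells implanted sc in the flank. Dosing began seven days after implantation: 10 mg/kg oral, daily for 17 days, 5 mice per group, with a vehicle control group. Tumour size measured daily by caliper, with body weight and clinical signs also recorded daily. TGI calculated from volume changes relative to starting volumes versus control.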

[2] = Cytotoxicity against human NCI-H446 cells assessed as inhibition of cell growth at 0.5 uM after 48 hrs under normoxic condition by CCk-8 assay relative to control; format: cell-based
Procedure, shortened: (§2)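 RPMI-1640 with 10% fetal calf serum. Compounds dissolved in DMSO. Hypoxia produced chemically with cobalt(II) chloride; normoxic wells received no CoCl2. Viability read by CCK-8 (WST-8) at 450 nm, and inhibition ratio calculated against untreated control.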

[3] = Cytotoxicity against human A549 cells assessed as inhibition of cell growth at 0.5 uM after 48 hrs under normoxic condition by CCk-8 assay relative to control; format: cell-based; procedure, shortened: as §2
A549 [4] = experiment: Antiproliferative activity against human A549 cells assessed as inhibition of cell growth at 0.5 uM after 48 hrs under hypoxic condition (200 uM CoCl2) by CCk-8 assay relative to control (reference value: 59.94%); format: functional; procedure, shortened: as §2
A549 [5] = experiment: Antiproliferative activity against human A549 cells assessed as hypoxic sensitive enhancement ratio in presence of Cocl2 under irradiation; format: functional
A549 [6] = experiment: Antiproliferative activity against human A549 cells assessed as hypoxic sensitive enhancement ratio in presence of CoCl2; format: functional
A549 [7] = experiment: Antiproliferative activity against human A549 cells assessed as inhibition of cell growth at 0.5 uM in hypoxia condition (200 uM CoCl2) and under irradiation at 8 Gy for 24 hrs and measured after 24 hrs by CCK8 assay (reference value: 64.135%); format: functional
NCI-H446 [8] = experiment: Antiproliferative activity against human NCI-H446 cells assessed as hypoxic sensitive enhancement ratio in presence of CoCl2; format: functional
[9] = molecular target: Epidermal growth factor receptor (Homo sapiens, UniProt P00533); experiment: Inhibition of N-terminal GST-tagged human EGFR cytoplasmic domain (669 to 1210 residues) expressed in baculovirus expression system using FAM-22 peptide as substrate incubated for 10 mins followed by substrate addition by caliper method
NCI-H446 [10] = experiment: Antiproliferative activity against human NCI-H446 cells assessed as inhibition of cell growth at 0.5 uM in hypoxia condition (200 uM CoCl2) and under irradiation at 8 Gy for 24 hrs and measured after 24 hrs by CCK8 assay (reference value: 68.77%); format: functional
NCI-H446 [11] = experiment: Antiproliferative activity against human NCI-H446 cells assessed as inhibition of cell growth at 0.5 uM after 48 hrs under hypoxic condition (200 uM CoCl2) by CCk-8 assay relative to control (reference value: 65.84%); format: functional; procedure, shortened: as §2
NCI-H446 [12] = experiment: Antiproliferative activity against human NCI-H446 cells assessed as hypoxic sensitive enhancement ratio in presence of Cocl2 under irradiation; format: functional
[13] = molecular target: Vascular endothelial growth factor receptor 2 (Homo sapiens, UniProt P35968); experiment: Inhibition of N-terminal GST-tagged human VEGFR2 cytoplasmic domain (790 to 1356 residues) expressed in baculovirus expression system using FAM-22 peptide as substrate incubated for 10 mins followed by substrate addition by caliper method
Procedure, shortened: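 Compounds (DMSO stocks 40 μM–0.2 nM, ten levels) tested in duplicate. Enzyme preincubated with compound 10 min at room temperature, then FAM-P22 peptide/ATP added and incubated at 28 °C. Stopped with EDTA-containing buffer. IC50 obtained by four-parameter Hill fit; staurosporine as reference.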

A549 [14] = experiment: Antitumour activity against human A549 cells xenografted in Balb/c mouse assessed as tumour growth inhibition at 10 mg/kg, po administered daily and mesured at day 17 relative to control; format: functional; settings: 408 h, read-out: TGI; procedure, shortened: as §1
A549 [15] = experiment: Antitumour activity against human A549 cells xenografted in Balb/c mouse assessed as increase in tumour volume at 10 mg/kg, po administered daily and mesured after 7 days; format: functional, organism-based; procedure, shortened: as §1
A549 [16] = experiment: Antitumour activity against human A549 cells xenografted in po dosed Balb/c mouse assessed as tumour growth inhibition administered daily for 18 days and […]; format: functional, organism-based
[17] = Toxicity in Balb/c mouse xenografted with human A549 cells assessed as effect on weight loss at 10 mg/kg, po measured up to 17 days; format: organism-based; settings: in vivo, 408 h; procedure, shortened: as §1
A549 [18] = experiment: Downregulation of VEGF expression in human A549 cells at 5 uM after 24 hrs under normoxic condition by q-PCR analysis relative to control; format: cell-based; settings: a549, 24 h
A549 [19] = experiment: Antitumour activity against human A549 cells xenografted in Balb/c mouse assessed as tumour growth inhibition at 50 mg/kg, po administered daily and measured at day 18 relative to control; format: functional; settings: 432 h, read-out: TGI
Procedure, shortened: (§3)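 Male BALB/c-nu mice carrying sc flank A549 xenografts (1 × 10^7 cells). Dosing began 6–7 days post-inoculation, with oral 5, 15 or 50 mg/kg daily for 18 days and 3 mice per group. Tumours measured by caliper on days 4, 6, 8, 11, 13, 15 and 18. TGI derived from volume change from dosing start relative to untreated controls.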

A549 [20] = experiment: Antitumour activity against human A549 cells xenografted in Balb/c mouse assessed as tumour growth inhibition at 15 mg/kg, po administered daily and measured at day 18 relative to control; format: functional; settings: 432 h, read-out: TGI; procedure, shortened: as §3
A549 [21] = experiment: Downregulation of VEGF expression in human A549 cells at 5 uM after 24 hrs under hypoxic condition by q-PCR analysis relative to control; format: functional
A549 [22] = experiment: Antitumour activity against human A549 cells xenografted in Balb/c mouse assessed as tumour growth inhibition at 5 mg/kg, po administered daily and measured at day 18 relative to control; format: functional; settings: 432 h, read-out: TGI; procedure, shortened: as §3
[23] = Toxicity in Balb/c mouse assessed as weight loss at 100 mg/kg, po administered 5 times per week for 2 weeks; format: organism-based; settings: in vivo, 336 h
Procedure, shortened: (§4)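 Male BALB/c-nu mice dosed orally at 100 mg/kg, five times a week for two weeks with two days off each weekend. Clinical signs of toxicity and body weight monitored.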

[24] = Toxicity in po dosed Balb/c mouse assessed as maximum tolerated dose administered 5 times per week for 2 weeks; format: organism-based; settings: in vivo
[25] = Toxicity in Balb/c mouse assessed as effect on clinical signs at 100 mg/kg, po administered 5 times per week for 2 weeks; format: organism-based; settings: in vivo, 336 h; procedure, shortened: as §4

Sequence of Vascular endothelial growth factor receptor 2 (P35968 whole entry, the tested form may be a part): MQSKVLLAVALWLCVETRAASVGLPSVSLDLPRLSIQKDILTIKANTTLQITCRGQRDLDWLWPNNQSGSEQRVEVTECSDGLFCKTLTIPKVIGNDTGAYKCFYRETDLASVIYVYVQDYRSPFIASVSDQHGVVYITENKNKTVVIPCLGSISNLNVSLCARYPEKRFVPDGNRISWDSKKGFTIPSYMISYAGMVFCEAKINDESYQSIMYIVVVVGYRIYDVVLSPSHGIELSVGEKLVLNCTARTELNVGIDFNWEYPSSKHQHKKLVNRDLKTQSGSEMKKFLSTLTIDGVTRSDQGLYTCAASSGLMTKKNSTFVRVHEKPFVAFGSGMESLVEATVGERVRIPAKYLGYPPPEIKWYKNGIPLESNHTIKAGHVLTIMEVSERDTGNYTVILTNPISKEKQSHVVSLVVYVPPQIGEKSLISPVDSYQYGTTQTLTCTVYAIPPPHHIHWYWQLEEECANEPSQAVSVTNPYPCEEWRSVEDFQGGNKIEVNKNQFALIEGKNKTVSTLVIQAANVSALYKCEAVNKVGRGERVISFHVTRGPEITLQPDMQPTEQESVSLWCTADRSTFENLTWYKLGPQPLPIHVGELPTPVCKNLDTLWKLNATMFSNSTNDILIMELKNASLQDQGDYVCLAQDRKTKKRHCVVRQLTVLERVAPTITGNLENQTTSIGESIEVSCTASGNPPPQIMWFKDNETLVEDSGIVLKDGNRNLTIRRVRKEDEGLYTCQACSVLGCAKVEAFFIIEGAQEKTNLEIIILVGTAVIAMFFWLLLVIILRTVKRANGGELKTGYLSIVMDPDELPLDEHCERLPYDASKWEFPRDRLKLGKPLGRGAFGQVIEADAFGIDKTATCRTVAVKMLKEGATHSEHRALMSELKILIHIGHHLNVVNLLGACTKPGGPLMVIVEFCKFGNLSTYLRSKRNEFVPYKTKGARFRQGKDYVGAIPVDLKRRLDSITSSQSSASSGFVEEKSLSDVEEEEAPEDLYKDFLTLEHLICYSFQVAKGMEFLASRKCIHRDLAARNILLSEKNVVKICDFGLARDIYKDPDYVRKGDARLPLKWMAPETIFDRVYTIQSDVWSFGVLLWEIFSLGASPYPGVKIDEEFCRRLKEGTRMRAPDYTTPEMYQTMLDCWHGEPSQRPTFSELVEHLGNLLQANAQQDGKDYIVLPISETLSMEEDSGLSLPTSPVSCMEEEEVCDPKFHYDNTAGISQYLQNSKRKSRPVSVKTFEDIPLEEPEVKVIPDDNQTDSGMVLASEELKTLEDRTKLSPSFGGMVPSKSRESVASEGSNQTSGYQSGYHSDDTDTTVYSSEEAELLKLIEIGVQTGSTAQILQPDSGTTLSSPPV
Sequence of Epidermal growth factor receptor (P00533 whole entry, the tested form may be a part): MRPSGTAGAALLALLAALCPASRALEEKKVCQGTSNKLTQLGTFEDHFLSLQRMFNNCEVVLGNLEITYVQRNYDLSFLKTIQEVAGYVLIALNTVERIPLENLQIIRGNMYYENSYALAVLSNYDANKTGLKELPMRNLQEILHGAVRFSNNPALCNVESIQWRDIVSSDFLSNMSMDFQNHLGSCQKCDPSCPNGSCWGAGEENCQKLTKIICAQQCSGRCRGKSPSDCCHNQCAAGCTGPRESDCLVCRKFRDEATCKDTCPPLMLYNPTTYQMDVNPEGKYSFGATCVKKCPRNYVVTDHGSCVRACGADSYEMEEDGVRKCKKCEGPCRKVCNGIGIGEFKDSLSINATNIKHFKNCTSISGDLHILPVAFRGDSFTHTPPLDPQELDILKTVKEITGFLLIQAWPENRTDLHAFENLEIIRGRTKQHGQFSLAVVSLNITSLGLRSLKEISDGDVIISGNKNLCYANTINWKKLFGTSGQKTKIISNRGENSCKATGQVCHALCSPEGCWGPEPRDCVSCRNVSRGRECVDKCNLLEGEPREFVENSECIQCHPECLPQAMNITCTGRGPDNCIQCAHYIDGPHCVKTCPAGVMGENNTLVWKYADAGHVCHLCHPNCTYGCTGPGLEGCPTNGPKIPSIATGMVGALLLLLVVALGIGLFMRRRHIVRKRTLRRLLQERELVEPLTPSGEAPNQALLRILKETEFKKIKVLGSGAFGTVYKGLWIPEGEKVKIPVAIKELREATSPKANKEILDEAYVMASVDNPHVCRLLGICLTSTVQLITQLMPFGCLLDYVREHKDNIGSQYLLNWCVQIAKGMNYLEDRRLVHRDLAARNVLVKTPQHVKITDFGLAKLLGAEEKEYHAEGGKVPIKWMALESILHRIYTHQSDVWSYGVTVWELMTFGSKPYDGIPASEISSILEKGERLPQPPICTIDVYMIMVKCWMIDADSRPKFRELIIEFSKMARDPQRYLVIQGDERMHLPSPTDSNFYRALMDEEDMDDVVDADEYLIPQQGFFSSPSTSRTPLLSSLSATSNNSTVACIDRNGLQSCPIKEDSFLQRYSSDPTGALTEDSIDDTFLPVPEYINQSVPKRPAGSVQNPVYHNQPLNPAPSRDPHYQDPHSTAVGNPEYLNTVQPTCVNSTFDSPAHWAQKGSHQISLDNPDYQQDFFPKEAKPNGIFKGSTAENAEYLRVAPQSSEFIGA

Row | SMILES | inhibition at 48 h, 0.5 µM [2] | inhibition at 48 h, 0.5 µM [3] | inhibition (INH) (A549 [4]) | Ratio (A549 [5]) | Ratio (A549 [6]) | inhibition (INH) (A549 [7]) | Ratio (NCI-H446 [8]) | IC50 [9] | inhibition (INH) (NCI-H446 [10]) | inhibition (INH) (NCI-H446 [11]) | Ratio (NCI-H446 [12]) | IC50 [13] | also measured
1 | COc1cc2c(Nc3ccc(Br)cc3F)ncnc2cc1OCC1CCN(C)CC1 [VANDETANIB] | 25.6% | 21.1% | – | – | – | – | – | – | – | – | – | – | Activity [1]: Toxic
2 | COc1cc2c(Nc3ccc(Br)cc3F)ncnc2cc1OCCNC(=O)Cn1cnc([N+](=O)[O-])n1 | 16.8% | 14.9% | 72.99% | 0.9 | 1.19 | 80.3% | 1.07 | 0.0436 µM | 79.03% | 76.34% | 0.85 | 0.0868 µM | –
3 | COc1cc2c(Nc3ccc(C)c(Br)c3)ncnc2cc1OCCNC(=O)Cn1cnc([N+](=O)[O-])n1 | – | – | – | – | – | – | – | 0.0185 µM | – | – | – | 0.184 µM | –
4 | COc1cc2/c(=N/c3ccc(Br)cc3F)nc[nH]c2cc1OCC1CCN(C)CC1 [VANDETANIB] | – | – | 67.26% | – | – | 81.44% | – | – | 82.02% | 77.67% | – | – | inhibition in vivo at 10 mg/kg (A549 [14]): 62.1%; Activity (A549 [15]): Active
5 | COc1cc2c(Nc3ccc(F)c(F)c3)ncnc2cc1OCCOCCOCCNC(=O)Cn1cnc([N+](=O)[O-])n1 | – | – | – | – | – | – | – | 0.02 µM | – | – | – | 1.88 µM | –
6 | COc1cc2c(Nc3ccc(F)cc3Cl)ncnc2cc1OCCOCCNC(=O)Cn1cnc([N+](=O)[O-])n1 | 13.9% | 10.3% | 69.01% | 0.89 | 1.17 | 77.88% | 1.14 | 0.0208 µM | 83.35% | 80.31% | 0.89 | 4.08 µM | –
7 | COc1cc2c(Nc3ccc(C)c(Br)c3)ncnc2cc1OCCOCCNC(=O)Cn1cnc([N+](=O)[O-])n1 | 18.6% | 5.48% | 65.39% | 0.8 | 1.15 | 69.18% | 1.08 | 0.00037 µM | 80.1% | 77.71% | 0.86 | 0.407 µM | –
8 | COc1cc2c(Nc3ccc(C)c(Br)c3)ncnc2cc1OCCOCCOCCNC(=O)Cn1cnc([N+](=O)[O-])n1 | – | – | – | – | – | – | – | 0.00624 µM | – | – | – | 0.245 µM | –
9 | COc1cc2c(Nc3ccc(Br)cc3F)ncnc2cc1OCC1CCN(C(=O)Cn2cncc2[N+](=O)[O-])CC1 | – | – | – | – | – | – | – | 0.00323 µM | – | – | – | 0.0271 µM | –
10 | COc1cc2c(Nc3ccc(F)cc3)ncnc2cc1OCCOCCNC(=O)Cn1cnc([N+](=O)[O-])n1 | 11.1% | 8.43% | 72.53% | 0.86 | 1.25 | 76.94% | 1.13 | 0.0164 µM | 80.58% | 78.7% | 0.86 | 0.864 µM | –
11 | COc1cc2c(Nc3cccc(F)c3)ncnc2cc1OCCOCCNC(=O)Cn1cnc([N+](=O)[O-])n1 | – | – | – | – | – | – | – | 0.00311 µM | – | – | – | 1.2 µM | –
12 | COc1cc2c(Nc3ccc(F)cc3Cl)ncnc2cc1OCCNC(=O)Cn1cnc([N+](=O)[O-])n1 | – | – | – | – | – | – | – | 0.0481 µM | – | – | – | 0.517 µM | –
13 | COc1cc2c(Nc3ccc(Cl)c(Cl)c3F)ncnc2cc1OCCOCCNC(=O)Cn1cnc([N+](=O)[O-])n1 | 20.5% | 13.8% | 82.25% | – | – | 80.7% | – | – | 85% | 77.9% | – | 0.0678 µM | inhibition (A549 [16]): Dose-dependent effect; Activity [17]: Non-Toxic; fold change (FC) (A549 [18]): 0.1833; inhibition in vivo at 50 mg/kg (A549 [19]): 76.3%; inhibition in vivo at 15 mg/kg (A549 [20]): 63.9%; fold change (FC) (A549 [21]): 0.0037; inhibition in vivo at 5 mg/kg (A549 [22]): 28.1%; inhibition in vivo at 10 mg/kg (A549 [14]): 49%; Activity (A549 [15]): Active
14 | COc1cc2c(Nc3ccc(Br)cc3F)ncnc2cc1OCCOCCOCCNC(=O)Cn1cnc([N+](=O)[O-])n1 | 20.4% | 16% | 74.36% | 0.9 | 1.2 | 80.36% | 1.08 | 0.00495 µM | 84.92% | 78.81% | 0.91 | 0.217 µM | –
15 | COc1cc2c(Nc3ccc(F)cc3Cl)ncnc2cc1OCCOCCOCCNC(=O)Cn1cnc([N+](=O)[O-])n1 | – | – | – | – | – | – | – | 0.0129 µM | – | – | – | 2.87 µM | –
16 | COc1cc2c(Nc3ccc(Br)cc3F)ncnc2cc1OCCOCCNC(=O)Cn1cnc([N+](=O)[O-])n1 | 18.9% | 6.75% | 75.86% | 0.96 | 1.32 | 86.41% | 1.17 | 0.0059 µM | 88.66% | 84.37% | 0.93 | 0.0368 µM | inhibition (A549 [16]): Dose-dependent effect; Activity [23]: Non-Toxic; Activity [17]: Non-Toxic; MTD at 336 h [24]: 100 mg/kg; Activity [25]: Non-Toxic; fold change (FC) (A549 [18]): 0.1571; inhibition in vivo at 50 mg/kg (A549 [19]): 80.5%; inhibition in vivo at 15 mg/kg (A549 [20]): 68.3%; fold change (FC) (A549 [21]): 0.0011; inhibition in vivo at 5 mg/kg (A549 [22]): 31.2%; inhibition in vivo at 10 mg/kg (A549 [14]): 63.9%; Activity (A549 [15]): Active
17 | COc1cc2c(Nc3ccc(F)c(F)c3)ncnc2cc1OCCOCCNC(=O)Cn1cnc([N+](=O)[O-])n1 | – | – | – | – | – | – | – | 0.0037 µM | – | – | – | 1.1 µM | –
